Results published in ChEMBL document CHEMBL1128569, “N-acyl-2-substituted-1,3-thiazolidines, a new class of non-narcotic antitussive agents: studies leading to the discovery of ethyl 2-[(2-methoxyphenoxy)methyl]-beta-oxothiazolidine-3-propanoate” (J Med Chem, 1995).

Key:
[1] = Acute toxicity was determined in mice upon peroral administration; format: organism-based; conditions: mouse, in vivo, po
In short: (§1)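 Swiss mice of both sexes, groups of six, dosed by gavage at several doses up to 1000 mg/kg. Compound dissolved in water or suspended in 0.5% carboxymethyl cellulose, 10 mL/kg. Deaths recorded over 1-7 days. LD50 obtained by logit transformation.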

[2] = test system: Cavia porcellus; test: Antitussive activity by inhibition of irritant citric acid aerosol-induced coughing in guinea pig upon oral administration.; format: functional
In short: (§2)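 Male guinea pigs (350-400 g) exposed in a box to 7.5% citric acid aerosol for 5 min, and coughs counted as the basal value. Next day, after overnight fasting, animals (6-8/dose) were gavaged with compound in water or 0.5% methyl cellulose (2 mL/kg) 1 h before re-exposure. Activity is the reduction in coughs versus the basal count. ED50 is the dose giving 50% reduction (Cochran and Snedecor).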

[3] = test system: Cavia porcellus; test: Antitussive activity was evaluated by inhibition of irritant aerosol-induced coughing by (po) administration of 30 mg/kg in guinea pig; format: functional; in short: as §2
[4] = Lethality in mice following p.o. administration.; format: ADME, organism-based; conditions: mouse, in vivo, po; in short: as §1
[5] = test system: Cavia porcellus; test: Inhibition of irritant electrically-induced coughing in guinea pig trachea following p.o. administration.; format: functional; conditions: po
In short: (§3)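 Guinea pigs under ketamine (10 mg/kg im) and xylazine (3 mg/kg im) anaesthesia, with an electrode wrapped around the trachea about 1.5 cm above the bifurcation and an indifferent electrode on the dorsal skin. Coughs during stimulation counted as the basal value. Groups of 6-8/dose were gavaged with compound in water or 0.5% methyl cellulose (2 mL/kg). Activity is the cough reduction versus basal. ED50 is the dose giving 50% reduction.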

[6] = test system: Cavia porcellus; test: Antitussive activity was evaluated by inhibition of irritant citric acid aerosol-induced coughing in guinea pig upon oral administration at 30 mg/kg dose; format: functional; in short: as §2
[7] = test system: Cavia porcellus; test: Antitussive activity was evaluated by inhibition of irritant electrically-induced coughing in guinea pig trachea upon oral administration at 30 mg/kg; format: functional; in short: as §3
[8] = test system: Cavia porcellus; test: Antitussive activity was evaluated by inhibition of irritant electrically-induced coughing by (po) administration in guinea pig; format: functional; in short: as §3
[9] = test system: Cavia porcellus; test: Antitussive activity was evaluated by inhibition of irritant aerosol-induced coughing by (po) administration in guinea pig; format: functional; in short: as §2

| SMILES | LD50 [1] [mg/kg] | ED50 [2] [mg/kg] | further results |
| --- | --- | --- | --- |
| COc1ccccc1OCC1SCCN1C(=O)CC(=O)NCc1cccnc1.O=C(O)/C=C/C(=O)O (centres undefined) | 677 | 57 |  |
| CCOC(=O)CC(=O)N1CCSC1COc1ccccc1O (centres undefined) | > 1000 | 20 |  |
| COc1ccccc1OCC1SCCN1C(=O)CSC(=O)c1cccnc1 (centres undefined) |  |  | inhibition in vivo at 30 mg/kg [3]: < 20%; LD50 [4]: > 1000 mg/kg |
| O=C(O)[C@@H]1CSC(CCc2ccccc2O)N1 (some centres undefined) | > 1000 |  | ED50 [5]: 45 mg/kg; inhibition in vivo at 30 mg/kg [6]: < 20% |
| COc1ccccc1OCC1SCCN1C(=O)CS (centres undefined) |  |  | inhibition in vivo at 30 mg/kg [6]: < 20% |
| CC(=O)SCC(=O)Oc1ccccc1OCC1SCCN1C(=O)CSC(C)=O (centres undefined) |  |  | inhibition in vivo at 30 mg/kg [3]: < 20%; LD50 [4]: > 1000 mg/kg |
| COc1ccccc1OCC1SCCN1C(=O)COC(C)=O (centres undefined) | > 1000 |  | ED50 [5]: 25 mg/kg |
| CCOC(=O)CC(=O)N1CCS(=O)(=O)C1COc1ccccc1OC (centres undefined) | > 1000 | 28 | inhibition in vivo at 30 mg/kg [7]: < 20% |
| Oc1ccccc1OCC1NCCS1 (centres undefined) | > 1000 |  |  |
| CCOCCOCC(=O)N1CCSC1COc1ccccc1OC (centres undefined) | 916 |  | inhibition in vivo at 30 mg/kg [6]: < 20% |
| COc1ccccc1OCC1SCCN1C(=O)CSC(=O)c1cc(OC)c(OC)c(OC)c1 (centres undefined) |  |  | inhibition in vivo at 30 mg/kg [3]: < 20%; LD50 [4]: > 1000 mg/kg |
| CCOC(=O)[C@@H]1CSC(COc2ccccc2OC)N1 (some centres undefined) | 757 |  | inhibition in vivo at 30 mg/kg [6]: < 20% |
| COc1ccccc1OCC1SCCN1C(=O)CC(=O)N1CCN(C)CC1 (centres undefined) | 880 | 27 |  |
| COC(=O)c1ccc(OCC2SCCN2C(=O)Cn2ccnc2)cc1 (centres undefined) | > 1000 | 62 |  |
| O=C(Cn1ccnc1)N1CCSC1COc1ccccc1O (centres undefined) |  |  | ED50 [5]: 27 mg/kg |
| COc1ccccc1SCC1SCCN1C(=O)Cn1ccnc1 (centres undefined) | 958 |  | inhibition in vivo at 30 mg/kg [6]: < 20% |
| COc1ccc(OCC2SCCN2C(=O)Cn2ccnc2)cc1 (centres undefined) | > 1000 | 48 |  |
| COc1ccccc1OCC1SCCN1C(=O)C[S+](C)[O-] (centres undefined) | > 1000 | 25 | ED50 [5]: 10 mg/kg |
| COc1ccccc1OCC1SCCN1C(=O)CSC(=O)CN1CCN(C)CC1 (centres undefined) |  |  | inhibition in vivo at 30 mg/kg [3]: < 20%; LD50 [4]: > 1000 mg/kg |
| COc1ccc(OCC2SCCN2C(=O)CSC(C)=O)cc1 (centres undefined) |  |  | ED50 [8]: 19 mg/kg; LD50 [4]: > 1000 mg/kg |
| CC(=O)SCC(=O)N1CCSC1CCc1ccccc1O (centres undefined) |  |  | ED50 [9]: 61 mg/kg; LD50 [4]: > 1000 mg/kg |
| CSCC(=O)N1CCSC1COc1ccccc1O (centres undefined) | > 1000 |  | ED50 [5]: 28 mg/kg |
| COc1ccccc1OCC1SCCN1C(=O)CC(=O)NCc1ccccn1 (centres undefined) |  | 26 | ED50 [5]: 64 mg/kg |

| SMILES | LD50 [1] [mg/kg] | ED50 [2] [mg/kg] | further results |
| --- | --- | --- | --- |
| COc1ccccc1OCC1SCCN1C(=O)CSC (centres undefined) |  |  | ED50 [5]: 21 mg/kg |
| CC(=O)SCC(=O)N1CCSC1COc1ccccc1O (centres undefined) |  |  | ED50 [9]: 60 mg/kg; LD50 [4]: > 1000 mg/kg |
| C=CC(=O)N1CCSC1COc1ccccc1OC (centres undefined) | 718 | 74 |  |
| CCN(CC)CCNC(=O)CC(=O)N1CCSC1COc1ccccc1OC (centres undefined) | 250 | 56 | inhibition in vivo at 30 mg/kg [7]: < 20% |
| CCOC(=O)CCC(=O)N1CCSC1COc1ccccc1OC (centres undefined) | > 1000 | 24 |  |
| CNC(=O)CC(=O)N1CCSC1COc1ccccc1OC (centres undefined) | > 1000 | 21 | ED50 [5]: 22 mg/kg |
| COc1ccccc1OCC1SCCN1C(=O)CC(=O)N1CCN(C(c2ccccc2)c2ccccc2)CC1 (centres undefined) | > 1000 | 66 | ED50 [5]: 44 mg/kg |
| CCC(=O)SCC(=O)N1CCSC1COc1ccccc1OC (centres undefined) |  |  | inhibition in vivo at 30 mg/kg [3]: < 20% |
| COc1ccccc1OCC1N(C(=O)CSC(C)=O)CC[S+]1[O-] (centres undefined) |  |  | inhibition in vivo at 30 mg/kg [3]: < 20%; LD50 [4]: 620 mg/kg |
| COc1ccccc1OCC1SCCN1C(=O)CC(=O)N1CCN(C(c2ccc(F)cc2)c2ccc(F)cc2)CC1 (centres undefined) | > 1000 | 26 | ED50 [5]: 32 mg/kg |
| COc1ccccc1OCC1SCCN1C(=O)CC(=O)O (centres undefined) | > 1000 | 20 | inhibition in vivo at 30 mg/kg [7]: < 20% |
| O=C(O)CC(=O)N1CCSC1COc1ccccc1O (centres undefined) | 1000 | 25 |  |
| CCOC(=O)C(=O)N1CCSC1COc1ccccc1OC (centres undefined) | > 1000 |  | inhibition in vivo at 30 mg/kg [6]: < 20% |
| COc1ccccc1OCC1NCCS1 (centres undefined) | > 1000 |  |  |
| CC(=O)SCC(=O)Oc1ccccc1CCC1SCCN1C(=O)CSC(C)=O (centres undefined) |  |  | inhibition in vivo at 30 mg/kg [3]: < 20%; LD50 [4]: > 1000 mg/kg |
| CCOC(=O)CC(=O)N1CC[S+]([O-])C1COc1ccccc1OC (centres undefined) | > 1000 | 27 | ED50 [5]: 28 mg/kg |
| COc1ccccc1OCC1SCCN1C(=O)CNC(C)=O (centres undefined) | > 1000 | 40 |  |
| COc1ccccc1OCC1SCCN1C(=O)/C=C/c1ccc(O)c(O)c1 (centres undefined) |  |  | inhibition in vivo at 30 mg/kg [3]: < 20%; LD50 [4]: > 1000 mg/kg |
| COc1ccccc1OCC1SCCN1C(=O)C(C)SC(C)=O (centres undefined) |  |  | inhibition in vivo at 30 mg/kg [3]: < 20%; LD50 [4]: > 1000 mg/kg |
| COc1ccccc1OCC1N(C(=O)C[S+](C)[O-])CC[S+]1[O-] (centres undefined) | > 1000 |  |  |
| O=C(O)[C@@H]1CSC(COc2ccccc2O)N1 (some centres undefined) | > 1000 |  | inhibition in vivo at 30 mg/kg [6]: < 20% |
| CC(=O)SCC(=O)N1CCSC1COc1ccccc1C (centres undefined) |  |  | inhibition in vivo at 30 mg/kg [3]: < 20%; LD50 [4]: > 1000 mg/kg |
| COc1ccccc1OCC1SCCN1C(=O)Cn1ccnc1 (centres undefined) | 966 | 50 |  |

| SMILES | LD50 [1] [mg/kg] | ED50 [2] [mg/kg] | further results |
| --- | --- | --- | --- |
| COc1ccccc1OCC1SCCN1C(C)=O (centres undefined) | 552 | 46 |  |
| CCCC(=O)CC(=O)N1CCSC1COc1ccccc1OC (centres undefined) |  | 42 |  |
| COc1ccccc1OCC1SCCN1C(=O)C(C)(C)C (centres undefined) | > 1000 |  | ED50 [5]: 24 mg/kg |
| CCOC(=O)[C@@H]1CSC(COc2ccccc2OC)N1C(=O)CSC(C)=O (some centres undefined) |  |  | inhibition in vivo at 30 mg/kg [3]: < 20%; LD50 [4]: 672 mg/kg |
| COc1ccccc1OCC1N(C(=O)CS(C)(=O)=O)CC[S+]1[O-] (centres undefined) | > 1000 |  |  |
| COc1ccccc1OCC1N(C(=O)CC(=O)O)CC[S+]1[O-] (centres undefined) | > 1000 | 20 |  |
| COc1ccccc1OCC1SCCN1C(=O)CC(C)=O (centres undefined) | > 1000 | 30 | ED50 [5]: 26 mg/kg |
| CCOC(=O)C(C)(C)C(=O)N1CCSC1COc1ccccc1OC (centres undefined) | > 1000 | 61 | ED50 [5]: 48 mg/kg |
| COc1ccccc1OCC1SCCN1C(=O)C(C)(C)C(=O)O (centres undefined) | > 1000 | 34 | ED50 [5]: 21 mg/kg |
| COc1ccccc1OCC1SCCN1C(=O)CC(=O)NCc1ccncc1.Cl (centres undefined) | 707 | 23 | ED50 [5]: 13 mg/kg |
| Cl.O=C(O)c1ccc(OCC2SCCN2C(=O)Cn2ccnc2)cc1 (centres undefined) | > 1000 |  | inhibition in vivo at 30 mg/kg [6]: < 20% |
| COc1ccccc1SCC1SCCN1C(=O)CN1CCN(C)CC1 (centres undefined) |  |  | inhibition in vivo at 30 mg/kg [6]: < 20% |
| COc1ccccc1OCC1SCCN1C(=O)CN1CCOCC1.Cl (centres undefined) | 612 |  | inhibition in vivo at 30 mg/kg [6]: < 20% |
| COc1ccccc1OCC1SCCN1C(=O)CC(=O)N1CCN(Cc2ccccc2)CC1.Cl (centres undefined) | 681 | 41 |  |
| COc1ccccc1OCC1SCCN1C(=O)CN1CCN(C)CC1.Cl.Cl (centres undefined) | 818 |  | inhibition in vivo at 30 mg/kg [7]: < 20% |
| COc1ccccc1OCC1SCCN1C(=O)CN.Cl (centres undefined) | 585 | 57 |  |
| COc1ccc2c3c1O[C@H]1[C@@H](O)C=C[C@H]4[C@@H](C2)N(C)CC[C@@]341.COc1ccc2c3c1O[C@H]1[C@@H](O)C=C[C@H]4[C@@H](C2)N(C)CC[C@@]341.O.O=P(O)(O)O.O=P(O)(O)O [CODEINE PHOSPHATE] |  |  | ED50 [9]: 29 mg/kg; ED50 [8]: 14 mg/kg |
| COc1ccc2c(c1)[C@]13CCCC[C@@H]1[C@H](C2)N(C)CC3 [DEXTROMETHORPHAN] |  |  | ED50 [9]: 48 mg/kg; ED50 [8]: 16 mg/kg |
| OCC(O)CN1CCN(c2ccccc2)CC1 (centres undefined) [DROPROPIZINE] |  | 144 | ED50 [5]: 32 mg/kg |
| COc1ccccc1OCC1SCCN1C(=O)CSC(C)=O (centres undefined) [GUAISTEINE] |  |  | ED50 [9]: 26 mg/kg; ED50 [8]: 17 mg/kg; LD50 [4]: > 1000 mg/kg |
| CCOC(=O)CC(=O)N1CCSC1COc1ccccc1OC (centres undefined) [MOGUISTEINE] | > 1000 | 21 | ED50 [5]: 11 mg/kg |
